Here are results for 18 compounds from PubChem BioAssay.

The structures appear in SMILES notation. Calls of active or inactive are those of the source.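 How the source made its calls: active means duplicate-averaged activation above buffer control mean plus 5 SD of those controls; inactive means the rest.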

A short description of this experiment: nonspecific flux increase, KCNQ1-free cells – parental CHO cells, counter-screen for KCNQ1 potentiator project (AID 493006).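 On activation: fluorescence ratio of max minus min over baseline after K+ and Tl+ depolarization.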 To be noted: parental CHO-K1 cells, FluxOR thallium flux, at 10 µM; active compounds read high. An outline of the steps: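 Benchmarks – buffer and R-L3 controls · Assay system – untransfected host CHO-K1 cells with FluxOR thallium dye · Measure – fluorescence change ratio scaled 0% buffer, 100% R-L3 · Technique – kinetic thallium-flux fluorescence · Timing – overnight 37 °C plating, 90 min RT dye, 20 min compound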
As for `Oc1c(Br)cc(Br)cc1C=NCc1ccc(F)cc1`, the activation is 153% (active).

Take `O=c1c(O)c(-c2ccc3c(c2)OCO3)oc2ccccc12`: the outcome was inactive.

As to `Cc1ccc(-c2csc3nc[nH]c(=S)c23)cc1C`, the activation was 223% (active).

`O=C(Nc1cc([N+](=O)[O-])ccc1N1CCCC1)c1cccs1`: the outcome was inactive.

On to `O=C(NC(=S)Nc1ccc(N2CCOCC2)c(Cl)c1)c1sc2ccccc2c1Cl`, for which the result was inactive.

Consider `CC(=O)c1ccc(N2CCN(C(=O)c3ccc(NC(=O)C4CCCO4)cc3)CC2)cc1` (stereo not drawn), for which the result was inactive.

For `CC(=O)Nc1cc(NC(C)=O)cc(C(=O)OC(C)C(=O)Nc2ccc(S(=O)(=O)N3CCCC3)cc2)c1` (stereo not drawn), the activation is 224% (active).

With `O=C(N/N=C/c1c[nH]c2ccccc12)C1COc2ccccc2O1` (stereo not drawn), the result was inactive.

Take `CCCCn1c(=S)[nH]c2ncccc2c1=O`: the outcome was inactive.

Consider `CN(Cc1nccs1)C(=O)c1ccc(OC2CCN(Cc3ccccn3)CC2)cc1`, for which the outcome was inactive.

In the case of `Cc1ccccc1OC(=O)n1c(=S)oc2cc(Cl)ccc21`, the activation was 152% (active).

For the compound `CCOc1ccc(N2CC(C(=O)Nc3cc(Cl)ccc3-n3cncn3)CC2=O)cc1` (stereo not drawn), the result was inactive.

Regarding `COc1ccccc1NC(=O)C(=O)NNC(=O)COc1ccc2ccccc2c1`, the activation is 442% (active).

In the case of `Cc1cccc(NC(=S)NC(=O)c2cc(-c3ccccc3)nc3ccccc23)c1`, the result was inactive.

Turning to `CCCCCn1c(=O)c2ccccc2n2c(=S)[nH]nc12`, the activation was 152% (active).

For `COC(=O)c1sc(-c2ccccc2)cc1NC(=O)C1CC1`, the outcome was inactive.

Turning to `Cc1ccc(N=Nc2ccc(O)c3ncccc23)cc1`, the activation was 185% (active).

Consider `S=c1[nH]c(-c2ccccc2)cn1/N=C/c1cccc2ccccc12`, for which the activation was 174% (active).
